Jurkat NFkB inh: inhibitors of induced NF-kB luciferase reporter, primary screen, TCR NF-kB activation inhibitor project, cell-based, luminescence, uHTS; Jurkat, PMA/ionomycin-induced NF-kB luciferase reporter; inhibition, % at 4 µM; 0.53% of 330,000 active; in the data active = inhibition above about 50%
HSF1 inhib: HSF1 inhibitors in luciferase reporter cells, primary screen, cell-based, NIH3T3, luminescence. activity change, negative = inhibition, % at 7.5 µM (by protocol). NIH3T3-HGL HSE-luciferase, MG132-induced, luminescence 8 h; active compounds read low. 0.77% of 300,000 active;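 active = more than half of replicate wells show activity change below -50%, luminescence cut by over half; inconclusive = some wells, but at most half, below -50%; inactive = no replicate well below -50%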;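 note: luciferase reports HSF-1 transcriptional activity via heat shock element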
HSF-1 act: HSF-1 activators, primary screen, NIH3T3-HGL cells, MG132 stress, luminescence, single point | NIH3T3-HGL HSF-1 luciferase reporter, 8 h; 100% = twice DMSO control signal | activation, % at 9 µM | 1.7% of 300,000 active;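 active = mean replicate activation of at least 50% with a set share of replicates each reaching 50%; inconclusive = only one of those two conditions met; inactive = mean below 50% and too few replicates reaching it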
T cruzi inh: inhibitors of intracellular T. cruzi growth, primary screen, luminescence, NIH3T3 host cells. inhibition, % (no concentration beside the values). 1.4% of 300,000 active. T. cruzi beta-gal in NIH3T3, 90 h. AID 1885, 2009;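 active = mean inhibition across valid replicates above about 55%, limit read from the data; inconclusive = mean below that limit but half or more replicates reach it; inactive = mean below it, under half of replicates reach it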;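 note: signal also drops with host cell toxicity which is not excluded here; higher percent means less beta-gal luminescence so fewer parasites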
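Read-out: Parasite load inhibition, % | Test system: Mouse NIH/3T3 fibroblasts infected with β-gal-expressing T. cruzi Tulahuen C4 | Amount: 5,000 cells/well | Medium: DMEM, 2% fetal bovine serum | Signal: GalScreen β-gal luminescence, detergent lysis, 60 min | Timing: 3 h attach, ≥90 h co-culture | Also added: Tulahuen C4 trypomastigotes, 5000/well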
GPR7 antag: GPR7 receptor antagonists, primary screen, cell-based, fluorescence, single concentration | inhibition, % at 4.4 µM | AID 1861, 2009 | Neuropeptides B/W receptor type 1 (Homo sapiens), P48145 | 1.1% of 290,000 active | GPR7-expressing cells, fluorescence antagonist assay; in the data active = inhibition above about 16%, passing the limit was not always enough;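 note: cells stimulated with the agonist NPW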
Target sequence (P48145 whole entry, looked up): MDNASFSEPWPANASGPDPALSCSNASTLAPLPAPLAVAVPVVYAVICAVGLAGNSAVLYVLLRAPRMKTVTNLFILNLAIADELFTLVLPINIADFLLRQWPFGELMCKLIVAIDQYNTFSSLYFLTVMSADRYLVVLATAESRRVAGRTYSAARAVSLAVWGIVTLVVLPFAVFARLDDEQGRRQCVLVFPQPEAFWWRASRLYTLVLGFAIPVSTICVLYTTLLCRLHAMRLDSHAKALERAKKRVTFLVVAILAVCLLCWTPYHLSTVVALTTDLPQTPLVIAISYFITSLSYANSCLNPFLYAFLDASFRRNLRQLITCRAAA
697 NFkB inh: inhibitors of PMA/ionomycin-induced NF-kB reporter, 697 cells, primary screen, B-cell NF-kB inhibitor project, cell-based, luminescence, uHTS. AID 435022, 2010. 0.33% of 330,000 active. 697 B-cell NF-kB luciferase reporter, 16 h. inhibition, % at 4 µM; in the data active = inhibition above about 35%
697 NFkB conf: PMA/ionomycin-induced NF-kB reporter inhibitors, 697 retest, confirmation, B-cell NF-kB inhibitor project, cell-based, luminescence, single concentration. shares compounds with 697 NFkB inh. 697 B-cell NF-kB luciferase, 16 h. inhibition, % at 4 µM. 35% of 2,000 active; in the data active = inhibition mostly above about 28%, no sharp cut-off; inactive = mostly below about 22%
Hits are given with their value; i = inactive; ? = inconclusive; nt = no result shown. Sampled rows, rich in hits. Any-hit rate of the full collection: about 4.8%.

SMILES	Jurkat NFkB inh	HSF1 inhib	HSF-1 act	T cruzi inh	GPR7 antag	697 NFkB inh	697 NFkB conf
COC(=O)C1=C[C@@H](C(=O)OC)C2C3=C(C(=O)C24CCCCC4)[C@H](C)n2c(=O)n(-c4ccccc4)c(=O)n2[C@@H]3C1 (stereo not given in full)	i	i	i	i	nt	38	i
CCCn1c(SCC(=O)NNC(=O)c2ccccc2)nnc1-c1cccnc1	i	i	i	i	i	i	nt
CC(=O)NCCC(=O)Nc1ncc(S(=O)(=O)c2ccc([N+](=O)[O-])cc2)s1	i	i	i	i	nt	i	nt
Cc1nn(-c2ccc(N3CCCCC3)nn2)c(C)c1CCC(=O)Nc1ccccc1F	i	i	i	i	i	51.4	47.8
COc1ccc(-c2nn(C)c(=O)c3ccccc23)cc1NS(C)(=O)=O	i	i	i	i	i	38.2	32.3
O=c1cccc2c1c1cc[nH]c3ccc(=O)n2c31	i	i	i	i	nt	55.9	52.2
CC(C)CN(C(=O)COC(=O)C12CC3CC(CC(C3)C1)C2)c1c(N)n(Cc2ccccc2)c(=O)[nH]c1=O	i	i	i	i	nt	50.4	52.0
CCOC(=O)c1c(NC(=O)c2c(-c3ccccc3)noc2C)sc(C)c1-c1ccccc1	i	i	i	63.1	i	i	i
CC1Cc2ccccc2N1S(=O)(=O)c1cnc(Cl)c(Cl)c1 (stereo not given)	i	i	i	i	i	45.5	33.2
COc1ccc(CCNc2ncnc3[nH]ncc23)cc1OC	i	i	i	i	i	i	nt
Cc1ccc2c(c1)cc(C(=O)NCc1ccccc1)n2C	i	i	i	i	i	i	i
O=C(Nc1nc2ccccc2s1)c1ccc(F)cc1	i	i	i	i	i	i	i
NC(=O)c1ccc(NC(=O)CCCN2C(=O)NC3(CCCC3)C2=O)cc1	i	nt	nt	nt	nt	i	nt
Cc1ccc(NC(=O)c2ccc(CNc3c(N4CCC(C)CC4)c(=O)c3=O)cc2)cc1	i	i	i	i	i	50	i
CN(Cc1cccs1)C(=O)CCc1c[nH]c2ccccc12	i	i	i	i	i	i	nt
COc1cccc(NC(=O)COC(=O)CCCC2=NS(=O)(=O)c3ccccc3N2)c1	i	i	i	i	i	i	nt
O=C(CN1C(=O)c2ccccc2S1(=O)=O)c1ccc(OC(F)F)cc1	i	i	i	i	i	40	36
COc1ccc(-c2nn(-c3ccccc3)cc2/C=C(\C#N)C(N)=O)cc1[N+](=O)[O-]	i	i	i	i	i	37.8	i
Cc1cc(C)c(CN2CCN(C(=O)Cn3cnc4c(NCc5ccccc5)ncnc43)CC2)c(C)c1	nt	nt	nt	nt	nt	74	82
CCOC(=O)CNC(=O)c1ccc2[nH]c3ccccc3c2c1	i	i	i	i	i	i	nt
COc1cc2c3c(c1)c(N=NC(N)=S)c(O)n3C(C)(C)C=C2C	i	i	i	i	i	41.8	41.7
CCOC(=O)C(C)Oc1ccc(OCc2ccccc2)cc1 (stereo not given)	i	i	i	i	i	i	nt
CCOC(=O)c1sc(NC(=O)c2cc(-c3ccccc3C)nc3ccccc23)c(C#N)c1C	i	i	i	i	i	36.4	40.0
O=C(O)/C=C/C(=O)c1c(-c2ccccc2)[nH]c2ccccc12	i	i	i	i	i	i	nt
CC(=O)c1ccc(N2CCN(C(=O)c3ccc(C(=O)c4ccccc4)cc3)CC2)cc1	i	nt	nt	nt	nt	i	nt
SMILES	Jurkat NFkB inh	HSF1 inhib	HSF-1 act	T cruzi inh	GPR7 antag	697 NFkB inh	697 NFkB conf
C=CCn1cc(C(=O)N2CCN(c3ccccc3)CC2)c(=O)c2cc(S(=O)(=O)N3CCCC3)ccc21	i	i	i	i	i	i	nt
O=C(CN1C(=O)NC2(CCCC2)C1=O)NNC(=O)c1ccccc1F	i	nt	nt	nt	nt	i	nt
O=c1c2ccccc2oc2ccc(-c3ccc4cc[nH]c4c3)cc12	i	nt	nt	nt	nt	i	i
Cc1[nH]c2ccccc2c1C(=O)CSC(=S)N1CCOCC1	i	i	i	i	i	i	nt
CCN(CC)c1ccc(/C=C(\C#N)c2ccccn2)cc1	i	-58.3	i	i	i	i	i
O=C(Nc1ccc(C(=O)O)cc1)Nc1ccc([N+](=O)[O-])cc1	i	i	i	i	i	i	nt
O=C(/C=C/c1cccnc1)c1ccc(F)c(F)c1	i	i	i	i	i	i	nt
OCCCn1c(-c2ccccc2)csc1=Nc1ccccc1	i	i	i	i	i	i	nt
COC(=O)c1ccc(NC(=S)NC(=O)C2CCC2)cc1	i	i	i	i	i	i	nt
O=C(CN1C(=O)c2ccccc2S1(=O)=O)c1ccc(Cl)cc1Cl	i	-68	i	i	i	74	74
O=C(CSc1nnc(COc2ccc(Cl)cc2)o1)N1CCCC1	i	i	i	i	i	i	nt
Cc1cccn2c(=O)c3cc(C(=O)NC4CCCCC4)c(=N)n(CCN4CCOCC4)c3nc12	i	i	i	i	i	53.5	39.2
COc1cnc(-c2ccccn2)nc1Sc1ccc(F)cc1	i	i	i	i	i	i	nt
O=C1N/C(=C\c2ccc(O)cc2)C(O)=C1C=NCc1ccccc1	i	i	64	i	i	37	i
N=c1c2c(n(Cc3ccc(Cl)cc3)c3c1CCC3)CCC2	i	i	i	79.4	i	105.2	i
Cc1oc(-c2ccccc2Cl)nc1CSc1nc2c(c(=O)[nH]1)CCC2	i	i	i	i	i	40.6	i
COc1ccc(NC(=O)[C@@H]2CC=C[C@@H]3CCN(C4CCCCC4)C(=O)[C@@H]32)cc1	i	i	i	i	nt	36	i
CC(C)C(=O)NC(c1ccc(Cl)cc1Cl)c1ccc2cccnc2c1O (stereo not given)	i	i	i	i	i	i	nt
Cc1ccc2nc(Cl)c(/C=N/Nc3ccc(C(=O)O)cc3)cc2c1	i	i	i	i	i	i	i
COc1ccc(/C=N/N2C(=N)SCC2=O)cc1	i	i	i	i	i	i	nt
O=C(Nc1nc2ccccc2s1)c1ccc(OCC2CCCO2)cc1 (stereo not given)	i	i	i	i	i	i	i
Cc1noc(C)c1-c1ccc2ncnc(NCC3CCCCN3C)c2c1 (stereo not given)	i	nt	nt	nt	nt	36.1	i
CCN(C(=O)CN1C(=O)S/C(=C\c2ccc(F)cc2)C1=O)C1CCS(=O)(=O)C1 (stereo not given)	i	i	i	i	i	i	nt
O=C1CCCc2c1[nH]c1ccc(CN3CCCCC3)cc21	i	i	i	?	i	37.8	28.8
O=C(NCc1ccc(C(F)(F)F)cc1)C1CC(c2ccccc2[N+](=O)[O-])=NO1 (stereo not given)	i	i	i	i	i	i	nt

Source: PubChem
